Data reported in ChEMBL document CHEMBL1123082, “Hashish: synthesis and central nervous system activity of some novel analogues of cannabidiol and oxepin derivatives of delta 9-tetrahydrocannabinol” (1985).
Calls of active or inactive are those of the source.

Key:
[1] = test system: Mus musculus; assay: Compound was evaluated spontaneous activity in vehicle treated mice at a dose 100 mg/kg.; type: functional
In short: (§1)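 Male ICR mice (22–30 g), housed 24 h in the lab before testing. Vehicle or drug given iv (0.1 mL/10 g), then each mouse placed alone in a photocell activity chamber. Beam interruptions counted for 10 min and expressed as percent of vehicle-treated controls. ED50 with 95% confidence limits by Litchfield–Wilcoxon. At least six mice per dose.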

[2] = test system: Canis familiaris; assay: Compound was evaluated for overt behavoiur in dogs by behavioral rating score in dog static-ataxia test at a dose 0.5 mg/kg; type: functional, Canis lupus familiaris
In short: (§2)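 Mongrel dogs of either sex (8–12 kg) scored for spontaneous activity, gait, tail tuck, etc. before dosing. Cannabinoid or vehicle then given iv (1 mL/5 kg). Behaviour rated every 5 min on the Walton static-ataxia scale as modified. Sessions of five dogs: vehicle, 0.2 mg/kg Δ9-THC positive control, or one of three other cannabinoid treatments. Score given with number of dogs.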

[3] = test system: Mus musculus; assay: Compound was evaluated spontaneous activity in vehicle treated mice at a dose 1 mg/kg.; type: functional; in short: as §1
[4] = test system: Mus musculus; assay: The difference between the preinjection and post injection temperatures in vehicle treated mice was evaluated at a dose 100 mg/kg; type: functional
In short: (§3)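 Male ICR mice (22–30 g). Rectal temperature taken by thermistor probe inserted 25 mm just before iv vehicle or drug (0.1 mL/10 g). Mice spent 10 min in activity chambers, then temperature was taken immediately and every 10 min up to 60 min. Value is the change from pre-injection to 60 min post-injection, mean ± SEM, N = 6. Ambient temperature was 21–24 °C.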

[5] = test system: Mus musculus; assay: The difference between the preinjection and post injection temperatures in vehicle treated mice was evaluated at a dose 30 mg/kg; type: functional; in short: as §3
[6] = test system: Mus musculus; assay: Compound was evaluated spontaneous activity in vehicle treated mice at a dose 30 mg/kg.; type: functional; in short: as §1
[7] = test system: Mus musculus; assay: The difference between the preinjection and post injection temperatures in vehicle treated mice was evaluated at a dose 10 mg/kg; type: functional; in short: as §3
[8] = test system: Mus musculus; assay: Compound was evaluated spontaneous activity in vehicle treated mice at a dose 3 mg/kg.; type: functional; in short: as §1
[9] = test system: Mus musculus; assay: The difference between the preinjection and post injection temperatures in vehicle treated mice was evaluated at a dose 1 mg/kg; type: functional; in short: as §3
[10] = test system: Mus musculus; assay: The difference between the preinjection and post injection temperatures in vehicle treated mice was evaluated at a dose 3 mg/kg; type: functional; in short: as §3
[11] = test system: Mus musculus; assay: Compound was evaluated spontaneous activity in vehicle treated mice at a dose 10 mg/kg.; type: functional; in short: as §1
[12] = test system: Mus musculus; assay: Compound was evaluated for the percent antagonism by tail-flick test in mice in mice at dose 2.5 mg/kg; type: functional
In short: (§4)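 Male ICR mice (22–30 g). Vehicle or drug given iv 10 min before an iv injection of Δ9-THC (1 mg/kg) or vehicle into the opposite tail vein. Tail-flick measured 5 min after the second injection, with a 10 s cutoff. % antagonism = [1 − (%MPE drug-pretreated / %MPE vehicle-pretreated)] × 100. At least six mice per dose.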

[13] = test system: Mus musculus; assay: Compound was evaluated for the maximum possible effect by tail-flick test in mice at dose 5.0 mg/kg; type: functional
In short: (§5)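 Male ICR mice (22–30 g). Control tail-flick latency to a heat source measured in each mouse. Vehicle or drug then given iv into the tail vein and latency retested 5 min later, with a 10 s cutoff. %MPE = (test − control)/(cutoff − control) × 100. At least six mice per dose.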

[14] = test system: Mus musculus; assay: The difference between the preinjection and postinjection (60 min) temperatures in mice was evaluated at a dose 5.0 mg/kg; type: functional; in short: as §3
[15] = test system: Mus musculus; assay: Compound was evaluated for the percent antagonism by tail-flick test in mice in mice at dose 5.0 mg/kg; type: functional; in short: as §4
[16] = test system: Mus musculus; assay: The difference between the preinjection and postinjection (60 min) temperatures in mice was evaluated at a dose 1.0 mg/kg; type: functional; in short: as §3
[17] = test system: Mus musculus; assay: The difference between the preinjection and postinjection (60 min) temperatures in mice was evaluated at a dose 2.5 mg/kg; type: functional
[18] = test system: Mus musculus; assay: Compound was evaluated for the percent antagonism by tail-flick test in mice in mice at dose 1.0 mg/kg; type: functional; in short: as §4
[19] = test system: Mus musculus; assay: The difference between the preinjection and postinjection (60 min) temperatures in mice was evaluated at a dose 60 mg/kg; type: functional
In short: (§6)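 Male ICR mice (22–30 g), housed 24 h before testing; rectal temperature by thermistor probe inserted 25 mm, taken just before dosing. Drug or vehicle given iv (0.1 mL/10 g); mice held 10 min in photocell chambers, then temperature read at 10-min intervals to 60 min. Value is pre- minus 60-min post-injection difference, mean ± SEM, N = 6.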

[20] = test system: Mus musculus; assay: Compound was evaluated for the percent antagonism in tail-flick test in mice at a dose 20 mg/kg; type: functional; in short: as §4
[21] = test system: Mus musculus; assay: The difference between the preinjection and postinjection (60 min) temperatures in mice was evaluated at a dose 30 mg/kg; type: functional; in short: as §3
[22] = test system: Mus musculus; assay: Compound was evaluated for the maximum possible effect in tail-flick test in mice at dose 20 mg/kg; type: functional; in short: as §5
[23] = test system: Mus musculus; assay: Spontaneous activity in mice at a dose 10 mg/kg; type: functional; in short: as §1
[24] = test system: Mus musculus; assay: The difference between the preinjection and postinjection (60 min) temperatures in mice was evaluated at a dose 10 mg/kg; type: functional; in short: as §3
[25] = test system: Mus musculus; assay: The difference between the preinjection and postinjection (60 min) temperatures in mice was evaluated at a dose 5 mg/kg; type: functional; in short: as §3
[26] = test system: Mus musculus; assay: Compound was evaluated for the maximum possible effect in tail-flick test in mice at dose 2.5 mg/kg; type: functional; in short: as §5
[27] = test system: Mus musculus; assay: Compound was evaluated for the maximum possible effect in tail-flick test in mice at dose 1 mg/kg; type: functional; in short: as §5
[28] = test system: Mus musculus; assay: The difference between the preinjection and postinjection (60 min) temperatures in mice was evaluated at a dose 7.5 mg/kg; type: functional
[29] = test system: Mus musculus; assay: Compound was evaluated for the maximum possible effect in tail-flick test in mice at dose 0.3 mg/kg; type: functional; in short: as §5
[30] = test system: Mus musculus; assay: Compound was evaluated for the percent antagonism by tail-flick test in mice in mice at dose 10 mg/kg; type: functional; in short: as §4
[31] = test system: Mus musculus; assay: Compound was evaluated for the percent antagonism by tail-flick test in mice in mice at dose 25 mg/kg; type: functional; in short: as §4
[32] = test system: Mus musculus; assay: Compound was evaluated for the maximum possible effect by tail-flick test in mice at dose 25 mg/kg; type: functional; in short: as §5
[33] = test system: Mus musculus; assay: The difference between the preinjection and postinjection (60 min) temperatures in mice was evaluated at a dose 25 mg/kg; type: functional; in short: as §3
[34] = test system: Mus musculus; assay: The difference between the preinjection and postinjection (60 min) temperatures in mice was evaluated at a dose 35 mg/kg; type: functional; in short: as §3
[35] = test system: Mus musculus; assay: Compound was evaluated for the percent antagonism in tail-flick test in mice at dose 40 mg/kg; type: functional; in short: as §4
[36] = test system: Mus musculus; assay: Compound was evaluated for the maximum possible effect in tail-flick test in mice at dose 40 mg/kg; type: functional; in short: as §5
[37] = test system: Mus musculus; assay: The difference between the preinjection and postinjection (60 min) temperatures in mice was evaluated at a dose 50 mg/kg; type: functional; in short: as §3
[38] = test system: Mus musculus; assay: The difference between the preinjection and postinjection (60 min) temperatures in mice was evaluated at a dose 75 mg/kg; type: functional; in short: as §6
[39] = test system: Mus musculus; assay: The difference between the preinjection and postinjection (60 min) temperatures in mice was evaluated at a dose 100 mg/kg; type: functional; in short: as §3
[40] = test system: Mus musculus; assay: The difference between the preinjection and postinjection (60 min) temperatures in mice was evaluated at a dose 40 mg/kg; type: functional; in short: as §3
[41] = test system: Mus musculus; assay: Compound was evaluated for the maximum possible effect by tail-flick test in mice at dose 20 mg/kg; type: functional; in short: as §5
[42] = test system: Mus musculus; assay: Compound was evaluated for the percent antagonism by tail-flick test in mice in mice at dose 20 mg/kg; type: functional; in short: as §4
[43] = test system: Mus musculus; assay: Compound was evaluated for the percent antagonism in tail-flick test in mice in mice at dose 10 mg/kg; type: functional; in short: as §4
[44] = test system: Mus musculus; assay: Spontaneous activity in mice at a dose 10 mg/kg; Not active up to a lethal dose of 60 mg/kg; type: functional, organism-based; in short: as §1
[45] = test system: Mus musculus; assay: Compound was evaluated for the percent antagonism by tail-flick test in mice at dose 10 mg/kg; type: functional; in short: as §4
[46] = test system: Mus musculus; assay: The difference between the preinjection and post injection temperatures in vehicle treated mice was evaluated at a dose 2 mg/kg; type: functional; in short: as §3
[47] = test system: Mus musculus; assay: Spontaneous activity in vehicle treated mice at a dose 30 mg/kg.; type: functional; in short: as §1
[48] = test system: Canis familiaris; assay: Compound was evaluated for overt behavoiur in dogs by behavioral rating score in dog static-ataxia test at a dose 2 mg/kg; type: functional, Canis lupus familiaris; in short: as §2
[49] = test system: Mus musculus; assay: Spontaneous activity in vehicle treated mice at a dose 100 mg/kg.; type: functional; in short: as §1
[50] = test system: Canis familiaris; assay: Compound was evaluated for overt behavoiur in dogs by behavioral rating score in dog static-ataxia test at a dose 5 mg/kg; type: functional, Canis lupus familiaris; in short: as §2

## C=C1COc2cc(C(C)C(C)CCCCC)cc(O)c2C2C=C(C)CC[C@@H]12 (stereo partly drawn)
[1]
  Spontaneous activity: 82
[2]
  Overt behavoiur: 0
[3]
  Spontaneous activity: 10
[4]
  Hypothermic effect: 7.8
[5]
  Hypothermic effect: 5.7
[6]
  Spontaneous activity: 58
[7]
  Hypothermic effect: 4.9
[8]
  Spontaneous activity: 50
[9]
  Hypothermic effect: 0.4
[10]
  Hypothermic effect: 0.6
[11]
  Spontaneous activity: 71

## C=C(CNCC)[C@@H]1CCC(C)=CC1c1c(O)cc(CCCCC)cc1O (stereo partly drawn)
[12]
  Antagonism: 66%
[13]
  MPE: 7%
[14]
  Hypothermic effect: 1
[15]
  Antagonism: 67%
[16]
  Hypothermic effect: 1
[17]
  Hypothermic effect: 1.4
[18]
  Antagonism: 33%

## C=C(CN1CCOCC1)[C@@H]1CCC(C)=CC1c1c(OC(C)=O)cc(CCCCC)cc1OC(C)=O (stereo partly drawn)
[19]
  Hypothermic effect: 1.3
[20]
  Antagonism: 14%
[21]
  Hypothermic effect: 1.2
[22]
  MPE: 3%
[23]
  ED50: 16 mg/kg
[24]
  Hypothermic effect: 0.9

## CCCCCc1cc(O)c2c(c1)OC(C)(C)[C@@H]1CCC(C)=C[C@@H]21 [DRONABINOL]
[25]
  Hypothermic effect: 3.6
[26]
  MPE: 61%
[27]
  MPE: 53%
[28]
  Hypothermic effect: 3.8
[29]
  MPE: 27%
[17]
  Hypothermic effect: 2.6

## C=C(CNC(=O)CCCN)[C@@H]1CCC(C)=CC1c1c(O)cc(CCCCC)cc1O (stereo partly drawn)
[30]
  Antagonism: 14%
[31]
  Antagonism: 43%
[21]
  Hypothermic effect: 2
[32]
  MPE: 7%
[33]
  Hypothermic effect: 1.3
[34]
  Hypothermic effect: 2.1
[23]
  ED50: 30 mg/kg

## C=C(C)[C@@H]1CCC(C)=C[C@H]1c1c(O)cc(CCCCC)cc1O [CANNABIDIOL]
[35]
  Antagonism: 0%
[36]
  MPE: 5%
[37]
  Hypothermic effect: 0.4
[38]
  Hypothermic effect: 2.1
[39]
  Hypothermic effect: 2.5
[40]
  Hypothermic effect: 0.5

## C#CCN(C)CC(=C)[C@@H]1CCC(C)=CC1c1c(OC(C)=O)cc(CCCCC)cc1OC(C)=O (stereo partly drawn)
[19]
  Hypothermic effect: 1.5
[21]
  Hypothermic effect: 1
[41]
  MPE: 0%
[42]
  Antagonism: 63%
[43]
  Antagonism: 25%
[23]
  ED50: 13 mg/kg
[24]
  Hypothermic effect: 0.3

## C=C(CN(C(C)C)C(C)C)[C@@H]1CCC(C)=CC1c1c(OC(C)=O)cc(CCCCC)cc1OC(C)=O (stereo partly drawn)
[21]
  Hypothermic effect: 0.9
[44]
  ED50: inactive
[41]
  MPE: 0%
[45]
  Antagonism: 0%
[42]
  Antagonism: 58%
[24]
  Hypothermic effect: 1

## C=C1COc2cc(CCCCC)cc(O)c2C2C=C(C)CC[C@@H]12 (stereo partly drawn)
[46]
  Hypothermic effect: 0.4
[4]
  Hypothermic effect: 0
[5]
  Hypothermic effect: 0.1
[47]
  Spontaneous activity: 0
[48]
  Overt behavoiur: 0
[49]
  Spontaneous activity: 41
[50]
  Overt behavoiur: 0
